High-throughput results (PubChem BioAssay)
rRNA inh HTS: inhibitors of bacterial rRNA selective over humanized ribosomes | E. coli WT GFP vs humanized-ribosome RFP mutants, fluorescence, 24 h; stronger effect = lower value; DMSO median 0, no signal -100 | 1.6% of 350,000 active | GFP signal change (wild-type ribosome), % (test concentration not listed) | AID 720706;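 active = significant combined selectivity score with lowered wild-type GFP, culture density cut under 30%, mutant RFP and density less affected; inactive = any of these conditions unmet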
ERAP1 HTS inh: ERAP1 (human) enzyme inhibition; Q9NZ08; recombinant ERAP1, Leu-AMC fluorescence, 60 min; inhibition, % at 10.7 µM; 0.15% of 340,000 active;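 active = mean replicate inhibition of at least 30%, or all replicates individually reaching that 30% level; inactive = mean below 30% and not every replicate reaching it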
S100A4 MyoIIA: inhibitors of human S100A4 binding to myosin IIA peptide; 0.14% of 360,000 active; inhibition, % at 10.7 µM; P26447; S100A4/TAMRA-MyoIIA peptide fluorescence polarization; AID 652163;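 active = mean inhibition of at least 70% across replicates, with every replicate also reaching that level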
Target sequence (P26447 whole entry, looked up): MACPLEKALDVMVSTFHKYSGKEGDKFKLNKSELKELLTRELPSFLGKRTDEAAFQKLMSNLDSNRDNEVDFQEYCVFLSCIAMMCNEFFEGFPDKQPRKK
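Compound dosing: one dose per compound; test system: human S100A4 monomer with TAMRA-labelled myosin IIA peptide; probe or stimulus: TAMRA-labelled myosin IIA heavy-chain peptide probe, 5 nM; medium: HEPES buffer with Ca2+, pH 7.2; schedule: 5 min incubation before reading; benchmarks: neutral control DMSO, positive control TFP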
CFTR F508del cor: correctors of CFTR F508del function in bronchial epithelial cells; CFBE cells, YFP halide quenching; stimulated with forskolin plus potentiator P3; % fluorescence drop versus neutral controls; activity (quench increase), % at 7.58 µM; 0.36% of 350,000 active; AID 720511;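 active = mean added fluorescence quench of at least 8% versus neutral control, with both replicates also reaching 8%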;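 also: cells transiently co-express mutant CFTR-F508del with the halide-sensitive YFP; corrector assay measuring rescue of mutant channel to the surface after 24 h compound exposure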
SIRT5 inh: inhibitors of human sirtuin-5 desuccinylase; 1.1% of 330,000 active; Q9NXA8; Purified SirT5, succinyl-peptide AMC, trypsin-coupled fluorescence; inhibition, % at 15 µM; in the data active = inhibition above about 15%
Target sequence (Q9NXA8 whole entry, looked up): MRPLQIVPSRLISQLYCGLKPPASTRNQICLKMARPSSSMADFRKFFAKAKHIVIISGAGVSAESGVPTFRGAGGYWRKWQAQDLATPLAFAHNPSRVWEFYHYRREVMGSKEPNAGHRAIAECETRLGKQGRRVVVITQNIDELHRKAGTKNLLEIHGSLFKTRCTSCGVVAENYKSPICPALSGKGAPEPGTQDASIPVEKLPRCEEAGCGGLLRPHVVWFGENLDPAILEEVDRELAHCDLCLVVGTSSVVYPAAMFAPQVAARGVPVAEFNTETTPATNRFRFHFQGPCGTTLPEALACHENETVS
A number is an active result; i = inactive; nt = no result shown. A selection: hits, their analogues and other compounds. The true share with any hit is near 3.1%.

SMILES	rRNA inh HTS	ERAP1 HTS inh	S100A4 MyoIIA	CFTR F508del cor	SIRT5 inh
CCCNC(=O)C[C@@H]1CC[C@@H]2[C@@H](COc3ccc(NC(=O)Nc4ccccc4)cc3C(=O)N2C)O1	i	nt	nt	i	nt
C[C@@H]1CCCCO[C@@H](CN(C)S(C)(=O)=O)[C@H](C)CN([C@H](C)CO)C(=O)c2cc(NS(C)(=O)=O)ccc2O1	i	nt	nt	i	nt
CC1(C(=O)NS(=O)(=O)c2cccc(F)c2)CCN1C(=O)C1(c2ccc(Cl)cc2)CCC1 (stereo unspecified)	-16	i	i	i	nt
COc1cc(/C=C/C(=O)NCCc2ccc(S(N)(=O)=O)cc2)ccc1OCC#N	-26	i	i	i	nt
N#Cc1ccccc1OCC(=O)Nc1cccc(S(=O)(=O)N2CCCC2)c1	i	i	i	i	i
c1ccc2c(C3=NNC(=NC4CCCCC4)SC3)c[nH]c2c1	-33.7	i	i	nt	i
CC(=O)c1cccc(NS(=O)(=O)c2ccc(C(=O)Nc3ccccc3)cc2)c1	i	i	i	i	i
CC(C)COc1ccc(C(=O)NC(Cc2c[nH]c3ccccc23)C(=O)NN)cc1 (stereo unspecified)	-35	i	i	nt	i
C[C@H](CO)N1C[C@H](C)[C@H](CN(C)C(=O)CC2CC2)Oc2cc(C#CC(C)(C)O)ccc2S1(=O)=O	i	i	i	i	18
Nc1[nH]c(C(=O)c2ccccc2)c(-c2ccc(F)cc2)c1C(=O)NCCc1c[nH]c2ccccc12	i	i	i	i	i
COCC(=O)N1[C@@H]2c3ccc(/C=C/c4ccccc4)c(=O)n3C[C@H]1[C@H](CO)[C@H]2C(=O)N1CCOCC1	i	108.0	i	nt	i
Cc1ccc(C(=O)N/C(=C\c2cccs2)C(=O)NCCCN2CCOCC2)cc1	i	i	i	i	nt
O=C(C[C@H]1C=C[C@@H](NC(=O)c2ccc3c(c2)OCO3)[C@@H](CO)O1)NCc1ccc(Cl)cc1	i	i	i	i	i
O=C(NCC1CC1)[C@H]1[C@H](CO)[C@H]2Cn3c(cccc3=O)[C@H]2N1C(=O)Nc1ccccc1	i	nt	nt	nt	nt
COc1cc(C(=O)Nc2ccc3ccccc3c2)cc(OC)c1OC	-25	nt	i	i	i
C[C@H](NC(=O)N(C)C[C@H]1OCc2ccccc2-c2ccccc2C(=O)N([C@H](C)CO)C[C@@H]1C)c1ccccc1	i	nt	nt	nt	nt
C[C@@H]1CN([C@@H](C)CO)C(=O)c2cccc(NC(=O)Nc3ccc(C(F)(F)F)cc3)c2O[C@H]1CN(C)Cc1ccccc1	i	i	i	i	i
COC(=O)N/N=C/c1cn(Cc2ccccc2Cl)c2ccccc12	-26	i	i	nt	i
CCCNC(=O)[C@@H]1[C@@H](CO)[C@@H]2Cn3c(cccc3=O)[C@H]1N2CCC(F)(F)F	i	i	122.9	nt	i
CN(C)C(=O)C[C@@H]1C[C@@H]2c3cc(NC(=O)NC4CCCC4)ccc3O[C@@H]2[C@H](CO)O1	i	i	i	i	i
CN=C(Nc1cc(C)nn1-c1ccccc1)c1ccccc1F	i	i	i	i	16
COc1ccc2c(c1)C(c1ccc(N3CCOCC3)cc1)=NNC(c1cccnc1)=N2	-17	i	i	nt	i
C[C@@H]1CN([C@@H](C)CO)C(=O)c2cc(NS(C)(=O)=O)ccc2O[C@@H]1CN(C)Cc1ccc(C(=O)Nc2ccccc2N)cc1	i	i	i	i	nt
Cc1nc(Cc2ccccc2)sc1CC#N	i	i	i	i	i
